In ChEMBL document CHEMBL4613274, “Chimeric Peptidomimetics of SOCS 3 Able to Interact with JAK2 as Anti-inflammatory Compounds” (ACS Med Chem Lett, 2020):
Activity calls are given as the source filed them. The rule behind the calls is not given here. Square brackets hold non-standard residues; d marks the D form. Peptide text beside a SMILES is read from it. βAla = NCCC(=O)O

Key:
[1] = biological target: Tyrosine-protein kinase JAK2 (Homo sapiens, UniProt O60674); test: Binding affinity to human N-terminal His-tagged JAK2 catalytic domain (826 to 1132 end residues) at 25 degree C by microscale thermophoresis assay
Sequence of Tyrosine-protein kinase JAK2 (O60674 whole entry, the tested form may be a part): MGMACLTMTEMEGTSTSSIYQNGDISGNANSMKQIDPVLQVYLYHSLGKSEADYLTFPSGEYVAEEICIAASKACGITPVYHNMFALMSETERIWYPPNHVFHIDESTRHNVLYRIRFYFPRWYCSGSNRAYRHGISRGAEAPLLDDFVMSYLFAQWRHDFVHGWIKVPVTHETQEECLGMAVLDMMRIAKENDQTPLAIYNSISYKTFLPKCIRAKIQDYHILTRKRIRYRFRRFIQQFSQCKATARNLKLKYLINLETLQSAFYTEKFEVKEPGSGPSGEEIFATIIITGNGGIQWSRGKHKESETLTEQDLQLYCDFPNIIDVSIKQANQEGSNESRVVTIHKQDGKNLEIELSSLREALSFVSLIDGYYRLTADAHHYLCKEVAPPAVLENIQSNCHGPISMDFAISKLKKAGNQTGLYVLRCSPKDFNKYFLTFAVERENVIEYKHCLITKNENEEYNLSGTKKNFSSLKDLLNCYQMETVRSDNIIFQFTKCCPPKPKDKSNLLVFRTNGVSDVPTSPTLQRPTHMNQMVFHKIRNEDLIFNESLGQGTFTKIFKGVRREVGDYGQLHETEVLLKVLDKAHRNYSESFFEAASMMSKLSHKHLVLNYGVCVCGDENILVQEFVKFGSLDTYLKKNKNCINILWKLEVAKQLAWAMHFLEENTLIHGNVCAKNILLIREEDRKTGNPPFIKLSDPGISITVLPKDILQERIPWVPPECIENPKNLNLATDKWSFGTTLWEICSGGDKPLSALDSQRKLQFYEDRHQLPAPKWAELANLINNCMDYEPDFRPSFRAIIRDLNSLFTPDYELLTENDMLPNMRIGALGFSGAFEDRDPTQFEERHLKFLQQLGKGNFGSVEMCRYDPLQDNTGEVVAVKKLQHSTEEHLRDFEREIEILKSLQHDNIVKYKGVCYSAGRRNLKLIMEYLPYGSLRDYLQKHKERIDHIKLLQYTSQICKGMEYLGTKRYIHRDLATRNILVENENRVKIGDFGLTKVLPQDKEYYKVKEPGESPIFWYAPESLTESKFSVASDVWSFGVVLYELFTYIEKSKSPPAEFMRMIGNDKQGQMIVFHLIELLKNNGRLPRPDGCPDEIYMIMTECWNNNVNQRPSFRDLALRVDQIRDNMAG
Method in brief: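 JAK2 catalytic domain binding by microscale thermophoresis; labeled target with 1:1 serial dilutions of peptide (14–16 samples) from stocks of ~404–409 μM in labeling buffer pH 7.5. Temperature-induced fluorescence change plotted versus peptide concentration; KD from fitting of binding isotherm.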

[2] = Stability of compound in FBS assessed as decrease in chromatographic peak at 80 uM incubated up to 4 hrs by RP-HPLC analysis; format: physicochemical; conditions: cattle
Method in brief: (§1)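 Pure peptides incubated in fetal bovine serum; decrease of chromatographic peak area followed over time, expressed as area percentage remaining.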

[3] = Stability of compound in FBS assessed as drug degradation at 80 uM incubated for 2 hrs by RP-HPLC analysis; format: physicochemical; conditions: cattle, fetal bovine serum (FBS); read-out: Drug degradation; method in brief: as §1
[4] = Stability of compound in FBS assessed as residual concentration at 80 uM incubated for 2 hrs by RP-HPLC analysis; format: physicochemical; conditions: cattle, fetal bovine serum (FBS); read-out: Stability; method in brief: as §1
[5] = Drug distribution in cytoplasm of mouse VSMC measured after 2 hrs by confocal microscopy; format: ADME, subcellular; conditions: in vitro
Method in brief: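 Primary murine vascular smooth muscle cells exposed to fluorescent (TAMRA-labeled), Tat 48–60-conjugated peptides; uptake and subcellular distribution imaged by confocal microscopy after 2 h.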

[6] = biological target: Signal transducer and activator of transcription 3 (Mus musculus) (UniProt P42227); test: Inhibition of IFNgamma and IL6 induced STAT3 activation in mouse VSMC cells assessed as decrease in STAT3 phosphorylation at 5 uM pretreated for 90 mins using TAMRA-conjugated peptide followed by IFNgamma and IL6 stimulation for 1 hr by DAPI staining based immunofluorescence assay relative to control; format: cell-based
Sequence of Signal transducer and activator of transcription 3 (Mus musculus) (P42227 whole entry): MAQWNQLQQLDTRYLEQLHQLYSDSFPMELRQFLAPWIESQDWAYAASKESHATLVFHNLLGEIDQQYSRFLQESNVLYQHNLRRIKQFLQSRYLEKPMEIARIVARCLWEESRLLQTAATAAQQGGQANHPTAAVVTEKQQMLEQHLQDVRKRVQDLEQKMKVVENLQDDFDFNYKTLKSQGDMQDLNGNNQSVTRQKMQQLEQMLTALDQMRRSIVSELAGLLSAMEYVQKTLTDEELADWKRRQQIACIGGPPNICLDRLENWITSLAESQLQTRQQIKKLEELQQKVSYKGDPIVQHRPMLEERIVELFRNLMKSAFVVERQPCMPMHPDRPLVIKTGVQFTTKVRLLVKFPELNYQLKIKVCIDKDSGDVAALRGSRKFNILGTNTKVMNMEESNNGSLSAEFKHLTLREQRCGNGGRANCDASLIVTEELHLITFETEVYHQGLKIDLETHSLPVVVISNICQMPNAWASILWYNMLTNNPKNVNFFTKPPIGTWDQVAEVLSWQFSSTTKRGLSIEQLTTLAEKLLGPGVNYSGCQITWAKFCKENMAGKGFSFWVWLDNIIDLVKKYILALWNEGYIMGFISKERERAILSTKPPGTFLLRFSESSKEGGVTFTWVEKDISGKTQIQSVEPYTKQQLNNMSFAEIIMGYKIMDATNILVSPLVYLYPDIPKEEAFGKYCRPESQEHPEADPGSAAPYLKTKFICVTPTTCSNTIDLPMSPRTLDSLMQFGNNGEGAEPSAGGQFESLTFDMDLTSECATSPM
Method in brief: (§2)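 Primary mouse VSMCs stimulated with IFNγ+IL-6 with or without TAMRA-labeled peptide 5 μM; immunofluorescence for phospho-STAT3 with DAPI nuclear counterstain, confocal imaging. P-STAT3 fluorescence intensity given as percentage, mean ± SEM, n = 3 independent experiments.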

[7] = biological target: Signal transducer and activator of transcription 3 (Mus musculus) (UniProt P42227); test: Inhibition of IFNgamma and IL6 induced STAT3 nuclear translocation in mouse VSMC cells at 5 uM pretreated for 90 mins using TAMRA-conjugated peptide followed by IFNgamma and IL6 stimulation for 1 hr by DAPI staining based immunofluorescence assay relative to control; format: cell-based; method in brief: as §2
RAW264.7 [8] = test: Antiinflammatory activity against mouse RAW264.7 cells assessed as reduction in IFNgamma and IL6-induced mRNA expression of Cxcl10 at […] pretreated for 90 mind followed by IFNgamma and IL6 stimulation for 1 hr by Trizol reagent based RT-PCR analysis; format: functional, cell-based
Method in brief: (§3)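 RAW264.7 murine macrophage-like cells; peptides (conjugated to HIV Tat 48–60 for cell entry) or Ala/Arg negative-control peptide at 12.5 μM, then IFNγ+IL-6 stimulation 1 h. Cxcl10, Ccl5 and Nox2 mRNA quantified by real-time PCR.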

RAW264.7 [9] = test: Antiinflammatory activity against mouse RAW264.7 cells assessed as reduction in IFNgamma and IL6-induced mRNA expression of Ccl5 at […] pretreated for 90 mind followed by IFNgamma and IL6 stimulation for 1 hr by Trizol reagent based RT-PCR analysis; format: functional, cell-based; method in brief: as §3
RAW264.7 [10] = test: Antioxidant activity against mouse RAW264.7 cells assessed as reduction in IFNgamma and IL6-induced mRNA expression of Nox2 at […] pretreated for 90 mind followed by IFNgamma and IL6 stimulation for 1 hr by Trizol reagent based RT-PCR analysis; format: functional, cell-based; method in brief: as §3

| Compound | Activity [1] | Stability [2] | metabolised at 2 h, 80 µM [3] | Kd [1] | remaining at 2 h, 80 µM [4] | Drug uptake [5] | inhibition [6] | inhibition [7] | Activity (RAW264.7 [8]) | Activity (RAW264.7 [9]) | Activity (RAW264.7 [10]) |
| --- | --- | --- | --- | --- | --- | --- | --- | --- | --- | --- | --- |
| Ac-VVNAVRKLQESGFYWSAVT-NH2 | Dose-dependent effect | Stable | – | – | – | – | – | – | – | – | – |
| Ac-FSSKSEYQLVVNAVRKLQESGFYWSAVT-NH2 | Dose-dependent effect | Stable | 100% | – | – | – | – | – | – | – | – |
| CC(=O)N[C@@H](CCCCN)C(=O)NCCC(=O)N[C@@H](Cc1ccccc1)C(=O)N[C@@H](CO)C(=O)N[C@@H](CO)C(=O)N[C@@H](CCCCN)C(=O)N[C@@H](CO)C(=O)N[C@@H](CCC(=O)O)C(=O)N[C@@H](Cc1ccc(O)cc1)C(=O)N[C@@H](CCC(N)=O)C(=O)N[C@@H](CC(C)C)C(=O)NCCC(=O)NCCC(=O)N[C@@H](Cc1ccccc1)C(=O)N[C@@H](Cc1ccc(O)cc1)C(=O)N[C@@H](Cc1c[nH]c2ccccc12)C(=O)N[C@@H](CO)C(=O)N[C@@H](C)C(=O)N[C@H](C(=O)N[C@H](C(N)=O)[C@@H](C)O)C(C)C (Ac-K[βAla]FSSKSEYQL[βAla][βAla]FYWSAVT-NH2) | Dose-dependent effect | Stable | – | 11 µM | 70% | Active | 65% | Active | Active | Active | Active |
| CC(=O)N[C@@H](CC(C)C)C(=O)N[C@@H](CCCCN)C(=O)N[C@H](C(=O)N[C@@H](Cc1ccccc1)C(=O)N[C@@H](CO)C(=O)N[C@@H](CO)C(=O)N[C@@H](CCCCN)C(=O)N[C@@H](CO)C(=O)N[C@@H](CCC(=O)O)C(=O)N[C@@H](Cc1ccc(O)cc1)C(=O)N[C@@H](CCC(N)=O)C(=O)N[C@@H](CC(C)C)C(=O)N[C@H](C(=O)N[C@H](C(=O)N[C@@H](CC(N)=O)C(=O)N[C@@H](C)C(=O)N[C@H](C(=O)N[C@@H](CCCNC(=N)N)C(=O)N[C@@H](CCCCN)C(=O)N[C@@H](CC(C)C)C(=O)N[C@@H](CCC(N)=O)C(=O)N[C@@H](CCC(=O)O)C(=O)N[C@@H](CO)C(=O)NCC(N)=O)C(C)C)C(C)C)C(C)C)[C@@H](C)O | – | – | – | – | 40% | Active | 65% | Active | Active | Active | Active |
| Ac-AAARAAARAAARAAARAAARAAAA-NH2 | – | – | – | – | – | – | – | inactive | inactive | inactive | inactive |
